Assay results as given in ChEMBL document CHEMBL1140069, “In vitro antifungal activity of polyfunctionalized 2-(hetero)arylquinolines prepared through imino Diels-Alder reactions” (2008).
Converted amounts (≈) assume the structure as drawn.

What was measured:
Format in all cases: functional
[1] = test system: Cryptococcus neoformans; experiment: Antimicrobial activity against Cryptococcus neoformans IM 031706 isolate at 6.25 ug/ml after 48 hrs
In short: (§1)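 Percent growth inhibition in 96-well microplates. Compound stocks in DMSO (≤2%) were diluted in RPMI-1640 to final 100–6.25 µg/mL, and 100 µL inoculum was added (final 200 µL). Controls were a growth well (inoculum with matching DMSO, no compound) and a sterility well (no inoculum). Inhibition was calculated against growth and sterility wells.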

[2] = test system: Cryptococcus neoformans; experiment: Antimicrobial activity against Cryptococcus neoformans ATCC 32264 at 6.25 ug/ml after 48 hrs; settings: ATCC 32264, 48 h; in short: as §1
[3] = test system: Cryptococcus neoformans; experiment: Antimicrobial activity against Cryptococcus neoformans IM 983036 isolate at 6.25 ug/ml after 48 hrs
In short: (§2)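 Clinical Cryptococcus isolates kept on Sabouraud-dextrose agar slopes; inoculum 1–5 × 10³ CFU/mL. Quinoline DMSO stocks were diluted in RPMI-1640 to final 100–6.25 µg/mL, with DMSO ≤2%. An equal volume of inoculum was added (200 µL per well). Run in triplicate.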

[4] = test system: Candida albicans; experiment: Antimicrobial activity against Candida albicans C128 isolate at 6.25 ug/ml after 24 hrs
In short: (§3)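 Growth-inhibition microplate test. Strains are grown on Sabouraud-chloramphenicol agar for 48 h at 30 °C, and inoculum is added to RPMI-1640 containing compound at a final 100–6.25, with DMSO ≤2%. Each strain has a growth control (same DMSO, no compound) and a sterility control.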

[5] = test system: Candida albicans; experiment: Antimicrobial activity against Candida albicans C129 isolate at 6.25 ug/ml after 24 hrs; in short: as §3
[6] = test system: Cryptococcus neoformans; experiment: Antimicrobial activity against Cryptococcus neoformans IM 972751 isolate at 6.25 ug/ml after 48 hrs; in short: as §2
[7] = test system: Candida albicans; experiment: Antimicrobial activity against Candida albicans C130 isolate at 6.25 ug/ml after 24 hrs; in short: as §3
[8] = test system: Candida tropicalis; experiment: Antimicrobial activity against Candida tropicalis C131 isolate at 6.25 ug/ml after 24 hrs; in short: as §1
[9] = test system: Cryptococcus neoformans; experiment: Antifungal activity against Cryptococcus neoformans ATCC 32264 after 48 hrs by broth microdilution technique; settings: ATCC 32264, 48 h
In short: (§4)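 CLSI broth microdilution: M-27 A2 for yeasts and M-38 A for filamentous fungi. Medium is RPMI-1640 buffered to pH 7.0 with MOPS. Compound is diluted twofold from 250 to 0.98, final DMSO ≤2%. Inoculum is 1–5 × 10³ CFU/mL. Plates are incubated at 35 °C in a moist, dark chamber and read visually at 48 h. MIC100 is the lowest concentration giving total growth inhibition versus drug-free control.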

[10] = test system: Aspergillus flavus; experiment: Antifungal activity against Aspergillus flavus ATCC 9170 after 48 hrs by broth microdilution technique; settings: ATCC 9170, 48 h; in short: as §4
[11] = test system: Candida albicans; experiment: Antimicrobial activity against Candida albicans C127 isolate at 6.25 ug/ml after 24 hrs; settings: C127, 24 h; in short: as §3
[12] = test system: Candida albicans; experiment: Antimicrobial activity against Candida albicans ATCC 10231 at 6.25 ug/ml after 24 hrs; settings: ATCC 10231, 24 h; in short: as §3
[13] = test system: Cryptococcus neoformans; experiment: Antimicrobial activity against Cryptococcus neoformans IM 00319 isolate at 6.25 ug/ml after 48 hrs; in short: as §1
[14] = test system: Cryptococcus neoformans; experiment: Antimicrobial activity against Cryptococcus neoformans IM 972724 isolate at 6.25 ug/ml after 48 hrs; in short: as §2
[15] = test system: Cryptococcus neoformans; experiment: Antimicrobial activity against Cryptococcus neoformans IM 042074 isolate at 6.25 ug/ml after 48 hrs; in short: as §1
[16] = test system: Candida parapsilosis; experiment: Antimicrobial activity against Candida parapsilosis C124 isolate at 6.25 ug/ml after 24 hrs; settings: Lodderomyces parapsilosis; in short: as §1
[17] = test system: Aspergillus niger; experiment: Antifungal activity against Aspergillus niger ATCC 9029 after 48 hrs by broth microdilution technique; settings: ATCC 9029, 48 h; in short: as §4
[18] = test system: Candida albicans; experiment: Antimicrobial activity against Candida albicans C126 isolate at 6.25 ug/ml after 24 hrs; in short: as §3
[19] = test system: Cryptococcus neoformans; experiment: Antimicrobial activity against Cryptococcus neoformans IM 983040 isolate at 6.25 ug/ml after 48 hrs; in short: as §2
[20] = test system: Pichia kudriavzevii; experiment: Antimicrobial activity against Candida krusei C117 isolate at 6.25 ug/ml after 24 hrs; in short: as §1
[21] = test system: Saccharomyces cerevisiae; experiment: Antifungal activity against Saccharomyces cerevisiae ATCC 9763 after 48 hrs by broth microdilution technique; settings: ATCC 9763, 48 h; in short: as §4
[22] = test system: Candida albicans; experiment: Antifungal activity against Candida albicans ATCC 10231 after 48 hrs by broth microdilution technique; settings: ATCC 10231, 48 h; in short: as §4
[23] = test system: Cryptococcus neoformans; experiment: Antimicrobial activity against Cryptococcus neoformans IM 031631 isolate at 6.25 ug/ml after 48 hrs; in short: as §1
[24] = test system: Cryptococcus neoformans; experiment: Antimicrobial activity against Cryptococcus neoformans IM 961951 isolate at 6.25 ug/ml after 48 hrs; in short: as §2
[25] = test system: Cryptococcus neoformans; experiment: Antimicrobial activity against Cryptococcus neoformans IM 052470 isolate at 6.25 ug/ml after 48 hrs; in short: as §1
[26] = test system: Aspergillus fumigatus; experiment: Antifungal activity against Aspergillus fumigatus ATTC 26934 after 48 hrs by broth microdilution technique; in short: as §4
[27] = test system: Nakaseomyces glabratus; experiment: Antimicrobial activity against Candida glabrata C115 isolate at 6.25 ug/ml after 24 hrs; in short: as §1
[28] = test system: Trichophyton rubrum; experiment: Antifungal activity against Trichophyton rubrum C136 isolate; settings: read-out: MIC100
[29] = test system: Trichophyton mentagrophytes; experiment: Antifungal activity against Trichophyton mentagrophytes ATCC 9972 after 48 hrs by broth microdilution technique; settings: ATCC 9972, 48 h; in short: as §4
[30] = test system: Trichophyton rubrum; experiment: Antifungal activity against Trichophyton rubrum C137 isolate; settings: read-out: MIC100
[31] = test system: Trichophyton rubrum; experiment: Antifungal activity against Trichophyton rubrum C133 isolate; settings: read-out: MIC100
[32] = test system: Trichophyton rubrum; experiment: Antifungal activity against Trichophyton rubrum C135 isolate; settings: read-out: MIC100
[33] = test system: Nannizzia gypsea; experiment: Antifungal activity against Microsporum gypseum C115 after 48 hrs by broth microdilution technique; in short: as §4
[34] = test system: Trichophyton mentagrophytes; experiment: Antifungal activity against Trichophyton mentagrophytes C132 isolate; settings: read-out: MIC100
[35] = test system: Trichophyton mentagrophytes; experiment: Antifungal activity against Trichophyton mentagrophytes C943 isolate; settings: read-out: MIC100
[36] = test system: Trichophyton mentagrophytes; experiment: Antifungal activity against Trichophyton mentagrophytes C131 isolate; settings: read-out: MIC100
[37] = test system: Trichophyton mentagrophytes; experiment: Antifungal activity against Trichophyton mentagrophytes C539 isolate; settings: read-out: MIC100
[38] = test system: Trichophyton mentagrophytes; experiment: Antifungal activity against Trichophyton mentagrophytes C364 isolate; settings: read-out: MIC100
[39] = test system: Trichophyton rubrum; experiment: Antifungal activity against Trichophyton rubrum C110 after 48 hrs by broth microdilution technique; in short: as §4

C[C@@H]1[C@H](O)[C@@H](C)/C=C/C=C/C=C/C=C/C=C/C=C/C=C/[C@H](O[C@@H]2O[C@H](C)[C@@H](O)[C@H](N)[C@@H]2O)C[C@@H]2O[C@](O)(C[C@@H](O)C[C@@H](O)[C@H](O)CC[C@@H](O)C[C@@H](O)CC(=O)O[C@H]1C)C[C@H](O)[C@H]2C(=O)O [AMPHOTERICIN B]
inhibition at 6.25 µg/mL [1]: 100%
inhibition at 6.25 µg/mL [2]: 100%
inhibition at 6.25 µg/mL [3]: 100%
inhibition at 6.25 µg/mL [4]: 100%
inhibition at 6.25 µg/mL [5]: 100%
inhibition at 6.25 µg/mL [6]: 100%
inhibition at 6.25 µg/mL [7]: 100%
inhibition at 6.25 µg/mL [8]: 100%
MIC [9]: 0.25 µg/mL (≈ 0.271 µM)
MIC [10]: 0.5 µg/mL (≈ 0.541 µM)
inhibition at 6.25 µg/mL [11]: 100%
inhibition at 6.25 µg/mL [12]: 100%
inhibition at 6.25 µg/mL [13]: 100%
inhibition at 6.25 µg/mL [14]: 100%
inhibition at 6.25 µg/mL [15]: 100%
inhibition at 6.25 µg/mL [16]: 100%
MIC [17]: 0.5 µg/mL (≈ 0.541 µM)
inhibition at 6.25 µg/mL [18]: 100%
inhibition at 6.25 µg/mL [19]: 100%
inhibition at 6.25 µg/mL [20]: 100%
MIC [21]: 0.5 µg/mL (≈ 0.541 µM)
MIC [22]: 1 µg/mL (≈ 1.08 µM)
inhibition at 6.25 µg/mL [23]: 100%
inhibition at 6.25 µg/mL [24]: 100%
inhibition at 6.25 µg/mL [25]: 100%
MIC [26]: 0.5 µg/mL (≈ 0.541 µM)
inhibition at 6.25 µg/mL [27]: 100%

Cc1cc(-c2ccncc2)nc2c(C)cccc12
MIC [28]: 7.8 µg/mL (≈ 33.3 µM)
MIC [29]: 12.5 µg/mL (≈ 53.3 µM)
MIC [30]: 7.8 µg/mL (≈ 33.3 µM)
MIC [31]: 15.6 µg/mL (≈ 66.6 µM)
MIC [32]: 7.8 µg/mL (≈ 33.3 µM)
MIC [9]: > 250 µg/mL
MIC [33]: 12.5 µg/mL (≈ 53.3 µM)
MIC [10]: > 250 µg/mL
MIC [34]: 7.8 µg/mL (≈ 33.3 µM)
MIC [35]: 7.8 µg/mL (≈ 33.3 µM)
MIC [17]: > 250 µg/mL
MIC [36]: 31.2 µg/mL (≈ 133 µM)
MIC [37]: 7.8 µg/mL (≈ 33.3 µM)
MIC [21]: > 250 µg/mL
MIC [22]: > 250 µg/mL
MIC [38]: 7.8 µg/mL (≈ 33.3 µM)
MIC ([39]; read-out: MIC): 12.5 µg/mL (≈ 53.3 µM)
MIC ([39]; read-out: MIC100): 7.8 µg/mL (≈ 33.3 µM)
MIC [26]: > 250 µg/mL

Cc1cc(-c2ccncc2)nc2c(C(C)C)cccc12
MIC [28]: 7.8 µg/mL (≈ 29.7 µM)
MIC [29]: 12.5 µg/mL (≈ 47.6 µM)
MIC [30]: 7.8 µg/mL (≈ 29.7 µM)
MIC [31]: 15.6 µg/mL (≈ 59.5 µM)
MIC [32]: 7.8 µg/mL (≈ 29.7 µM)
MIC [9]: > 250 µg/mL
MIC [33]: 12.5 µg/mL (≈ 47.6 µM)
MIC [10]: > 250 µg/mL
MIC [34]: 7.8 µg/mL (≈ 29.7 µM)
MIC [35]: 7.8 µg/mL (≈ 29.7 µM)
MIC [17]: > 250 µg/mL
MIC [36]: 15.6 µg/mL (≈ 59.5 µM)
MIC [37]: 7.8 µg/mL (≈ 29.7 µM)
MIC [21]: > 250 µg/mL
MIC [22]: > 250 µg/mL
MIC [38]: 7.8 µg/mL (≈ 29.7 µM)
MIC ([39]; read-out: MIC): 12.5 µg/mL (≈ 47.6 µM)
MIC ([39]; read-out: MIC100): 7.8 µg/mL (≈ 29.7 µM)
MIC [26]: > 250 µg/mL
